Source: ChEMBL document CHEMBL4196081, “Synthesis and antimycobacterial activity of 1-(β-d-Ribofuranosyl)-4-coumarinyloxymethyl- / -coumarinyl-1,2,3-triazole” (Eur J Med Chem, 2018)
In brackets after ≈: the same amount, converted by molar mass. Activity calls are given as the source filed them. The calls are words filed in the database; no cut-off is given here.

Experiments:
[1] = Cytotoxicity against human THP1 cells assessed as cell viability at 9.36 ug/ml after 24 hrs by MTT assay relative to control; type: cell-based; conditions: THP-1 cells, read-out: Activity
In short: (§1)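 THP-1 cells (human monocytic line) seeded at 10^4 per well and adhered with phorbol myristate acetate (20 ng/mL). Then given fresh RPMI with 10% foetal calf serum and 2 mM L-glutamine, plus compound by serial double dilution (4.68–150 µg/mL), with DMSO and no-DMSO controls. Incubated 24 or 48 h at 37 °C, 5% CO2. MTT added for 4 h, formazan dissolved in DMSO, A540 read, percentage survival calculated.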

[2] = system: Mycobacterium tuberculosis; assay: Ratio of MBC to MIC for MDR Mycobacterium tuberculosis isolate 591; type: functional
[3] = system: Mycobacterium tuberculosis; assay: Potency index, ratio of ethambutol MIC to compound MIC for antimycobacterial activity against MDR Mycobacterium tuberculosis isolate 591; type: functional
[4] = system: Mycobacterium tuberculosis; assay: Potency index, ratio of streptomycin MIC to compound MIC for antimycobacterial activity against MDR Mycobacterium tuberculosis isolate 591; type: functional
[5] = Cytotoxicity against human THP1 cells assessed as cell viability at 18.72 ug/ml after 24 hrs by MTT assay relative to control; type: cell-based; conditions: THP-1 cells, read-out: Activity; in short: as §1
[6] = system: Mycobacterium tuberculosis; assay: Bactericidal activity against Mycobacterium tuberculosis H37Rv after 4 weeks by MABA; type: functional; conditions: 672 h
[7] = Cytotoxicity against human THP1 cells assessed as cell viability at 150 ug/ml after 48 hrs by MTT assay relative to control; type: cell-based; conditions: THP-1 cells, read-out: Activity; in short: as §1
THP-1 = assay: Cytotoxicity against human THP1 cells assessed as growth inhibition after 24 to 48 hrs by MTT assay; type: cell-based; in short: as §1
[8] = Cytotoxicity against human THP1 cells assessed as cell viability at 75 ug/ml after 24 hrs by MTT assay relative to control; type: cell-based; conditions: THP-1 cells, read-out: Activity; in short: as §1
[9] = Cytotoxicity against human THP1 cells assessed as cell viability at 4.68 ug/ml after 24 hrs by MTT assay relative to control; type: cell-based; conditions: THP-1 cells, read-out: Activity; in short: as §1
[10] = Selectivity index, ratio of IC50 for cytotoxicity against human THP1 cells to MIC for Mycobacterium tuberculosis H37Rv; type: toxicity, cell-based; conditions: THP-1 cells, read-out: Selectivity Index
In short: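 THP-1 cells, 10^4/well, adhered with PMA 20 ng/mL, in RPMI with 10 % FCS and 2 mM L-glutamine; exposed to 4.68–150 µg/mL for 24 and 48 h at 37 °C, 5 % CO2; MTT 4 h, formazan in DMSO, A540. Index = THP-1 IC50 divided by H37Rv MABA MIC.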

[11] = target: DNA gyrase subunit B (Escherichia coli) (UniProt P0AES6); assay: Inhibition of Escherichia coli DNA gyrase-B at 0.66 to 100 uM using relaxed pUC19 DNA as substrate after 1 hr by bromophenol blue dye based agarose gel electrophoresis method
In short: (§2)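 E. coli DNA gyrase, 1 unit, with 0.3 µg relaxed pUC19 plasmid in 1X gyrase assay buffer. Compound added as 0.2 µL from 100 µM stock; ciprofloxacin positive control, DMSO solvent control. Incubated 37 °C for 1 h, stopped with 50% glycerol/0.25% bromophenol blue. Run on 1% agarose in 0.5X TBE pH 8.3, 16 h at 30 mA, ethidium bromide stained, UV visualised for supercoiling.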

[12] = Cytotoxicity against human THP1 cells assessed as cell viability at 37.48 ug/ml after 48 hrs by MTT assay relative to control; type: cell-based; conditions: THP-1 cells, read-out: Activity; in short: as §1
[13] = Cytotoxicity against human THP1 cells assessed as cell viability at 4.68 ug/ml after 48 hrs by MTT assay relative to control; type: cell-based; conditions: THP-1 cells, read-out: Activity; in short: as §1
[14] = Cytotoxicity against human THP1 cells assessed as cell viability at 9.36 ug/ml after 48 hrs by MTT assay relative to control; type: cell-based; conditions: THP-1 cells, read-out: Activity; in short: as §1
[15] = Cytotoxicity against human THP1 cells assessed as cell viability at 18.72 ug/ml after 48 hrs by MTT assay relative to control; type: cell-based; conditions: THP-1 cells, read-out: Activity; in short: as §1
[16] = Cytotoxicity against human THP1 cells assessed as cell viability at 150 ug/ml after 24 hrs by MTT assay relative to control; type: cell-based; conditions: THP-1 cells, read-out: Activity; in short: as §1
[17] = Cytotoxicity against human THP1 cells assessed as cell viability at 37.48 ug/ml after 24 hrs by MTT assay relative to control; type: cell-based; conditions: THP-1 cells, read-out: Activity; in short: as §1
[18] = system: Mycobacterium tuberculosis; assay: Antimycobacterial activity against Mycobacterium tuberculosis H37Rv after 10 days by MABA; type: functional; conditions: 240 h
In short: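 MABA in 7H9 medium: log-phase culture passed through 8 µm filter, density set by OD600 and McFarland standards, 1 × 10^6 cells per well with drug dilutions; aerobic incubation 37 °C 10 days, then 0.02 % resazurin, overnight 37 °C. MIC = lowest concentration preventing blue-to-pink change. Triplicate; medium+inoculum and medium-only controls.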

[19] = system: Mycobacterium tuberculosis; assay: Antimycobacterial activity against Mycobacterium tuberculosis H37Rv assessed as cells with vacuole formation at 1.38 uM after 30 mins by TEM analysis; type: functional, organism-based
[20] = system: Mycobacterium tuberculosis; assay: Potency index, ratio of rifampicin MIC to compound MIC for antimycobacterial activity against MDR Mycobacterium tuberculosis isolate 591; type: functional
[21] = system: Mycobacterium tuberculosis; assay: Antimycobacterial activity against MDR Mycobacterium tuberculosis isolate 591 after 15 days by MABA; type: functional; conditions: isolate 591, 360 h
In short: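 MABA in 7H9 medium on MDR clinical isolate 591: filtered single-cell suspension, 1 × 10^6 cells per well with drug dilutions, aerobic 37 °C; 0.02 % resazurin added on day 15, overnight 37 °C. MIC = lowest concentration preventing blue-to-pink change. Triplicate; medium+inoculum and medium-only controls.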

[22] = target: T1, Enoyl-[acyl-carrier-protein] reductase [NADH] (Mycobacterium tuberculosis) (UniProt P9WGR1); assay: Inhibition of Mycobacterium tuberculosis H37Rv InhA expressed in Escherichia coli at 5 to 100 uM preincubated for 30 mins followed by crotonoyl-CoA substrate and NADH addition measured over 15 mins by spectrophotometric method
T1 sequence (whole entry): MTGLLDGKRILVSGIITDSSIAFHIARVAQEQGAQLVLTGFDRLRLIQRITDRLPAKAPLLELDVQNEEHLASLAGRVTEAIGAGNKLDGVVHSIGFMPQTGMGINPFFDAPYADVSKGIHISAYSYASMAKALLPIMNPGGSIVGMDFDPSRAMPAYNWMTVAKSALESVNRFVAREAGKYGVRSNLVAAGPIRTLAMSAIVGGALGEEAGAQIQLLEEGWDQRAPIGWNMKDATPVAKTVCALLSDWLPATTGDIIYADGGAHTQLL
In short: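 Purified recombinant InhA (Rv1484, cloned in E. coli), 2 µg, preincubated 30 min with compound at 5 µM final (DMSO ≤1 % v/v) in 100 mM sodium phosphate pH 7.5; started with 100 µM NADH and 100 µM crotonoyl-CoA; A340 followed 15 min at room temperature. Triplicate.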

DNA gyrase subunit B = DNA gyrase subunit B (Escherichia coli, UniProt P0AES6); assay: Inhibition of Escherichia coli DNA gyrase-B using relaxed pUC19 DNA as substrate after 1 hr by bromophenol blue dye based agarose gel electrophoresis method; in short: as §2
[23] = system: Mycobacterium tuberculosis; assay: Ratio of MBC to MIC for Mycobacterium tuberculosis H37Rv; type: functional
[24] = system: Mycobacterium tuberculosis; assay: Antimycobacterial activity against Mycobacterium tuberculosis H37Rv assessed as induction of cell wall disintegration at 1.38 uM after 30 mins by TEM analysis; type: functional, organism-based
[25] = Cytotoxicity against human THP1 cells assessed as cell viability at 75 ug/ml after 48 hrs by MTT assay relative to control; type: cell-based; conditions: THP-1 cells, read-out: Activity; in short: as §1
[26] = system: Mycobacterium tuberculosis; assay: Potency index, ratio of isoniazid MIC to compound MIC for antimycobacterial activity against MDR Mycobacterium tuberculosis isolate 591; type: functional
[27] = system: Mycobacterium tuberculosis; assay: Bactericidal activity against MDR Mycobacterium tuberculosis isolate 591 after 4 weeks by MABA; type: functional; conditions: isolate 591, 672 h
[28] = system: Mycobacterium tuberculosis; assay: Antimycobacterial activity against Mycobacterium tuberculosis H37Rv assessed as induction of cell wall disintegration at 0.05 uM after 30 mins by TEM analysis; type: functional, organism-based
[29] = system: Mycobacterium tuberculosis; assay: Antimycobacterial activity against Mycobacterium tuberculosis H37Rv assessed as induction of cell wall disintegration at 4.15 uM after 30 mins by TEM analysis; type: functional, organism-based
[30] = system: Mycobacterium tuberculosis; assay: Antimycobacterial activity against Mycobacterium tuberculosis H37Rv assessed as cells with vacuole formation at 4.15 uM after 30 mins by TEM analysis; type: functional, organism-based

Compound	viability at 24 h, 9.36 ug/ml [1] [%]	Ratio [2]	viability at 24 h, 18.72 ug/ml [5] [%]	MBC [6] [µM]	viability at 48 h, 150 ug/ml [7] [%]	IC50 (THP-1) [µM]	viability at 24 h, 75 ug/ml [8] [%]	viability at 24 h, 4.68 ug/ml [9] [%]	selectivity ratio [10]	inhibition [11]	viability at 48 h, 37.48 ug/ml [12] [%]	viability at 48 h, 4.68 ug/ml [13] [%]	viability at 48 h, 9.36 ug/ml [14] [%]	viability at 48 h, 18.72 ug/ml [15] [%]	viability at 24 h, 150 ug/ml [16] [%]	viability at 24 h, 37.48 ug/ml [17] [%]	MIC [18] [µM]	MIC [21] [µM]	Ratio [23]	viability at 48 h, 75 ug/ml [25] [%]	also measured
Cc1cc(=O)oc2cc(OCc3cn([C@@H]4O[C@H](CO)[C@@H](O)[C@H]4O)nn3)ccc12	100	1.13	100	6.4 (≈ 2.49 µg/mL)	60	> 385	97	100	75.4	Active	74	95	94	84	84	100	5.1 (≈ 1.99 µg/mL)	10.3 (≈ 4.01 µg/mL)	1.25	68	Ratio [3]: 7 - 420; Ratio [4]: 7 - 420; Activity [19]: Active; Ratio [20]: 7 - 420; inhibition [22]: Active; IC50 (DNA gyrase subunit B): 0.8 µM; Activity [24]: Active; Ratio [26]: 7 - 420; MBC [27]: 11.5 µM (≈ 4.48 µg/mL)
NNC(=O)c1ccncc1 [ISONIAZID]	85		83	0.3 (≈ 0.0411 µg/mL)	40	547	50	90	2740		57	84	74	67	48	68	0.2 (≈ 0.0274 µg/mL)	2190 (≈ 300 µg/mL)	1.6	41	Activity [28]: Active
Cc1cc(=O)oc2cc(-c3cn([C@@H]4O[C@H](CO)[C@@H](O)[C@H]4O)nn3)ccc12	100	1	99	16.7 (≈ 6 µg/mL)	60	> 417	96	100	25	Active	77	96	90	87	84	99	16.6 (≈ 5.97 µg/mL)	22.2 (≈ 7.98 µg/mL)	1	64	Activity [29]: Active; inhibition [22]: Active; IC50 (DNA gyrase subunit B): 3.2 µM; Activity [30]: Active; MBC [27]: 22.2 µM (≈ 7.98 µg/mL)
